# Shown are actives, neighbours in structure and some others; about 2.4% of the full set was active somewhere.
# Ec RNAP inh – inhibitors of Escherichia coli RNA polymerase; P0A8V2; E. coli RNA polymerase, fluorescence transcription assay; inhibition, %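 (tested at 10 µM)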; hit rate 0.2% among 62,000; AID 559; in the data active = inhibition above about 20%
# MMP-13 inhibitor – inhibitors of human MMP13. MMP-13 fTHP FRET cleavage, Mca fluorescence. hit rate 0.07% among 65,000. inhibition, % at 4 µM. P45452. AID 570;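 active = inhibition above the mean of compound-free control plate wells plus 3 SD, cut at about 14% in these data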
# HePTP inhibitor – human HePTP phosphatase inhibition. P35236. recombinant HePTP phosphatase activity, OD absorbance. inhibition, % at 20 µM. hit rate 0.64% among 110,000. AID 521; in the data active = inhibition above about 50%
# SF1 activator – activates the human nuclear receptor SF-1; Q13285; CHO-K1 Gal4-SF-1 LBD luciferase reporter; % increase over DMSO SF-1-specific signal; activation, % at 10 µM; hit rate 1.9% among 65,000; AID 522;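 active = activation above the mean activation of all tested compounds plus 3 SD, cut at about 50% in these data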
# Target sequence (Q13285 whole entry, looked up, the tested form may be a part): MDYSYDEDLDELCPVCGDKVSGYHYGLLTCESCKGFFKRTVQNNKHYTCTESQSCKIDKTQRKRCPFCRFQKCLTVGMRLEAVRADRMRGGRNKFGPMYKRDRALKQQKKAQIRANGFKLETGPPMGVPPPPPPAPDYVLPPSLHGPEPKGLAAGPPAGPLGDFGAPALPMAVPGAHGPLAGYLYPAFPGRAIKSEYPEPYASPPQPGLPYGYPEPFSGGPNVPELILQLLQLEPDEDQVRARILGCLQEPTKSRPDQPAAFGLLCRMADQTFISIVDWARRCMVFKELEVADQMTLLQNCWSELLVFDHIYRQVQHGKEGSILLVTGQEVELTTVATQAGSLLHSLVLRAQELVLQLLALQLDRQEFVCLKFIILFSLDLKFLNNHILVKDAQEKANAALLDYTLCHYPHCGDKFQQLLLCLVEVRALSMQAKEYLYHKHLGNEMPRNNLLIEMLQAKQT
#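 material = CHO-K1 cells with Gal4–hSF-1 LBD chimera plus Gal4-driven luciferase | compound = 10 µM single point, 1% DMSO | incubation = 20 h compound exposure at 37 °C after 1 h cell settling | measured by = SteadyLite luciferase luminescence | evaluation = percent activation relative to DMSO median and mock-transfected background | control set = DMSO negative control and −SF1 background wells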
# AP complement – orthogonal test for alternative complement pathway inhibitors; Human serum alternative complement pathway, LPS-coated ELISA, C3 deposition; tested in compound mixtures; inhibition, % at 5 µM; hit rate 0.08% among 62,000; AID 1235;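 active = inhibition above 30% in each of the two pooled mixtures holding the compound, so the lower value exceeds 30%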
#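 Test system: human serum alternative complement pathway, C3 deposition on LPS-coated wells; also added: Plate-bound LPS; doses: 5 µM per compound in ten-compound mixtures; schedule: 1 h at 37 °C; detection: Anti-C3 ELISA, OD 450 nm; evaluation: percent inhibition of C3 deposition onto LPS; repeats: two pool placements per compound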
# RORa activator – activators of human nuclear receptor RORA; P35398; CHO-K1 Gal4-RORA LBD luciferase reporter, luminescence; percent increase over mock-subtracted basal signal; activation, % at 10 µM; hit rate 1.5% among 65,000; AID 560;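 active = activation above the mean of all tested compounds plus 3 SD, cut at about 49% in these data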
# A number is an active result; . = inactive; / = no result shown.
SMILES,Ec RNAP inh,MMP-13 inhibitor,HePTP inhibitor,SF1 activator,AP complement,RORa activator
Oc1ccc(-n2c(O)c(/C=C3\C=Nc4ccccc43)sc2=S)cc1,/,/,.,/,/,/
CC/C(=C\C(=O)c1ccccc1)Nc1ccc(Br)cc1,/,/,.,/,/,/
O=C(N=Nc1c(O)n(Cc2ccccc2)c2ccccc12)c1ccc2ccccc2n1,/,/,.,/,/,/
O=C(N/N=C\c1ccc[nH]1)c1cccc2c3c([nH]c12)CCCC3,/,/,.,/,/,/
CCC(C(=O)Nc1cc([N+](=O)[O-])ccc1OC)c1ccccc1 (configuration not stated),/,/,.,/,/,/
Cc1nnc(N/N=C/c2cccc(Br)c2)[nH]c1=O,/,/,.,/,/,/
COc1ccccc1Nc1ncc(-c2cccs2)s1,/,.,.,95,/,.
CCC1=NN2C(=N)/C(=C/c3ccc(OC(=O)c4ccc(Cl)cc4)c(OC)c3)C(=O)N=C2S1,/,/,.,/,/,/
NNc1ccc(/C=C/c2ccc(NN)cc2S(=O)(=O)O)c(S(=O)(=O)O)c1,/,/,94,/,/,/
O=C(CSc1nc2ccccc2o1)Nc1nc2ccccc2s1,.,.,.,50,.,.
NS(=O)(=O)c1ccc(NC(=S)NC(=O)c2ccc(Br)cc2)cc1,/,/,.,/,/,/
Cc1ccccc1OCC(=O)O/N=C(\N)c1ccc(Br)cc1,/,/,.,/,/,/
Cc1ccc(OCC(=O)Nc2ccccc2CO)c(Br)c1,/,/,.,/,/,/
CCc1cccc(NC(=O)Nc2cccs2)c1,.,.,.,.,.,63
CC1=C(C#N)c2nc(N)c(C#N)c(C)c2/C1=C/c1ccc(-c2ccc(C(=O)O)c(Cl)c2)o1,/,/,102,/,/,/
Cc1cnc(C(=O)Nc2ccc3c(c2)CCC3)cn1,.,.,.,.,.,.
Cc1sc(NC(=O)c2cccs2)c(C(N)=O)c1C,.,.,.,51,.,.
CC(NC(=O)c1ccccc1Cl)c1ccccc1 (configuration not stated),/,/,98,/,/,/
CC(Cc1ccc(O)c(O)c1)C(C)Cc1ccc(O)c(O)c1 (configuration not stated),51,.,.,.,.,.
Cc1ccc(C)n1-c1ccc(CC(=O)O)cc1,/,/,102,/,/,/
COc1ccc(Br)cc1CN1CCN(S(C)(=O)=O)CC1,/,/,.,/,/,/
Cc1ccc(/C(N)=N/OC(=O)COc2ccc3ccccc3c2)cc1,/,/,.,/,/,/
O=CN1N=C(c2ccc3ccccc3c2)CC1c1ccccc1 (configuration not stated),/,/,.,/,/,/
Cc1ccc2c(c1)c(N=Nc1nnc3c(n1)[nH]c1ccccc13)c(O)n2C,/,/,87,/,/,/
CCOC(=O)/C(=N\O)C1=NC(C)(C)C(C)c2ccccc21 (configuration not stated),/,/,.,/,/,/
SMILES,Ec RNAP inh,MMP-13 inhibitor,HePTP inhibitor,SF1 activator,AP complement,RORa activator
CC(=O)NS(=O)(=O)c1ccc(NC(=O)/C=C/c2ccc(F)cc2)cc1,/,/,74,/,/,/
COC(=O)C1=C(N)Oc2cc(N(C)C)ccc2C1c1ccccc1OC (configuration not stated),/,.,.,.,/,49
O=P(O)(CP(=O)(O)c1ccccc1)c1ccccc1,/,/,.,/,/,/
CN(C)c1ccc(NC(=O)c2ccc(COc3cccc(Cl)c3)o2)cc1,.,.,.,.,.,73
COc1cccc(OC)c1C(=O)Nc1sc(C)c(C)c1C(N)=O,/,/,.,/,/,/
CC(C)(C)c1ccc(S(=O)(=O)N2CCN(c3ccc(F)cc3)CC2)cc1,/,/,.,/,/,/
c1c2c(cc3sc(N4CCOCC4)nc13)OCO2,.,.,.,58,.,.
CC(C)C1=NN2C(=N)/C(=C/c3ccc(-c4ccc([N+](=O)[O-])cc4)o3)C(=O)N=C2S1,/,/,79,/,/,/
COc1cc(OC)c(OC)cc1CN1CCN(C2CCCCC2OC)CC1 (configuration not stated),/,/,.,/,/,/
COC(=O)c1cccc(-c2ccc(/C=C3/C(=O)NN(c4cccc(Cl)c4)C3=O)o2)c1,/,/,.,/,/,/
CCOc1ccc2sc(C=NCCc3ccccc3)c(O)c2c1,/,/,.,/,/,/
Cc1cc(Cl)c(OCCN2CCOCC2)c(Cl)c1,/,/,.,/,/,/
COc1c(C)cccc1C(=O)Nc1ccc(CN2CCOCC2)cc1,.,.,.,62,.,.
CCOC(=O)Cc1csc(NC(=O)c2ccc([N+](=O)[O-])o2)n1,/,/,.,/,/,/
O=C(Nc1nnc(SCc2ccc(Cl)cc2)s1)c1ccco1,.,.,.,.,.,.
CC1CCCN(c2nc3ccsc3c(=O)s2)C1 (configuration not stated),.,.,.,.,.,60
O=C(Nc1ccc2c(c1)CCC2)C1CCCN(c2ncccn2)C1 (configuration not stated),.,.,.,69,.,.
O=C(O)c1cccc(NC(=O)c2ccccc2F)c1,/,/,.,/,/,/

# Assay outcomes deposited in PubChem BioAssay by several laboratories.
